From publication PMC3546139 (Molecular cancer therapeutics, 2012)
Where two headings read alike, the source gives them in different places.

Experiments:
[1] = system: FF2441 human fibroblast cells; assay: MTS cell viability assay, FF2441; type: cell-based; conditions: read-out: IC50, cell viability (MTS)
[2] = system: cultured cells; conditions: cited from earlier work
[3] = system: melanoma cells; assay: MTS cell viability assay, melanoma cells; type: cell-based; conditions: Homo sapiens, read-out: average IC50 for killing melanoma cells
[4] = doses of 200 mg per day, cited from earlier work
[5] = system: FOM103 normal human melanocytes; assay: MTS cell viability assay, FOM103; type: cell-based; conditions: Melanocyte, read-out: IC50, cell viability (MTS)
[6] = system: 1205 Lu melanoma cells (metastatic); assay: MTS cell viability assay, 1205 Lu; type: cell-based; conditions: Homo sapiens, 24 h, read-out: IC50, cell viability (MTS)
[7] = Survival and body weight of mice, daily i.p. injection for seven days; type: in vivo; conditions: 0.127 µmoles i.p. daily, 7 days of treatment, n = 3
Outline: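 Mice received test compound intraperitoneally once daily for seven days at 0.032–0.064, 0.127 or 0.127–0.254 µmoles depending on agent, n = 3 per group. Survival and body-weight change were recorded.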

[8] = system: UACC903 melanoma cells (metastatic); assay: MTS cell viability assay, UACC 903; type: cell-based; conditions: Homo sapiens, read-out: IC50, cell viability (MTS)
[9] = system: COX-2 expression in 1205 Lu and UACC 903 cells; assay: Western blot of COX-2 / COX-1 expression after MAP kinase pathway inhibitors; type: cell-based, human
Outline: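 Melanoma cells (1.5×10^6/100 mm dish) were treated 48 h after plating for 6–72 h with a B-Raf inhibitor (0.2–20 µmol/L) or a MEK inhibitor (2.5–50 µmol/L). Separately, cells were nucleofected with 100 pmoles siRNA against V600E B-Raf, MEK1, MEK2, ERK1 or ERK2, with lysates taken at day 4 or 6. Blots were probed for COX-1 and COX-2 and detected by enhanced chemiluminescence.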

[10] = system: sporadic melanomas with mutant V600EB-Raf; conditions: melanoma patients; cited from earlier work

**Q.** Which results are given for `Cc1ccc(-c2cc(C(F)(F)F)nn2-c2ccc(S(N)(=O)=O)cc2)cc1` [Celecoxib, 4-[5-(4-methylphenyl)-3-(trifluoromethyl)-1H-pyrazol-1-yl]benze nesulfonamide]?
**A.** IC50 ([1]; FF2441, 24 h): > 100 µM; IC50 ([1]; FF2441, 48 h): > 100 µM; concentrations required to induce apoptosis of cultured cells [2]: 25 to 100 µmol/L; concentrations required to trigger apoptosis in cultured cells [2]: 25 to 100 µmol/L; IC50 [3]: 55.6 µM; side effects associated with clinical use ([4]; ref 15, 16): cardiovascular side effects; side effects associated with clinical use ([4]; ref 33): cardiovascular side-effects; IC50 ([5]; 48 h): > 100 µM; IC50 ([5]; 72 h): 68 ± 1.2 µM; IC50 [5]: > 100 µM; IC50 [6]: > 100 µM; animal mortality [7]: death of all animals; IC50 ([8]; UACC-903, 24 h): > 100 µM; IC50 ([8]; UACC-903, 48 h): > 100 µM

**Q.** Which COX-2 protein expression ([9]; 1205 Lu cells) does the source give for `CCCS(=O)(=O)Nc1ccc(F)c(C(=O)c2c[nH]c3ncc(-c4ccc(Cl)cc4)cc23)c1F` [PLX-4032] here?
**A.** decreased COX-2 protein expression beginning after 12 h of treatment

**Q.** And the COX-2 protein expression ([9]; UACC 903 cells)?
**A.** significant decrease was seen from 24 h of treatment

**Q.** What about the COX-1 expression ([9]; either cell line (1205 Lu, UACC 903)) of the same compound?
**A.** no changes were observed in COX-1 expression

**Q.** What about the response rates [10] of the same compound?
**A.** up to 80%

**Q.** Which “levels of COX-2 protein and COX-1” value ([9]; 1205 Lu and UACC 903 cell lines) does the source give for `N#CC(=C(/N)Sc1ccccc1N)/C(C#N)=C(/N)Sc1ccccc1N` [U0126] here?
**A.** reduced levels of COX-2 protein without affecting COX-1
